Experimental data: ChEMBL document CHEMBL2384936, “Synthesis and evaluation of antimicrobial activity of hydrazones derived from 3-oxido-1H-imidazole-4-carbohydrazides” (Eur J Med Chem, 2013)
Values after ≈ are worked out from the molar mass of the structure shown. Active and inactive are the calls of the source. The rule behind the calls is not given here.

How the values were obtained:
Candida albicans = assay: Antifungal activity against Candida albicans ATCC 10231 assessed as growth inhibition at 1 to 600 ug/mL after 18 hrs by broth microdilution method; type: functional, organism-based
Pseudomonas aeruginosa = assay: Antibacterial activity against Pseudomonas aeruginosa NCTC 6249 assessed as growth inhibition at 1 to 600 ug/mL after 18 hrs by broth microdilution method; type: functional, organism-based
[1] = system: Staphylococcus epidermidis; assay: Antibacterial activity against Staphylococcus epidermidis ATCC 12228 assessed as growth inhibition at 1 to 600 ug/mL after 18 hrs by broth microdilution method; type: functional, organism-based
Enterococcus faecalis = assay: Antibacterial activity against Enterococcus faecalis ATCC 29212 assessed as growth inhibition at 1 to 600 ug/mL after 18 hrs by broth microdilution method; type: functional, organism-based
Proteus mirabilis = assay: Antibacterial activity against Proteus mirabilis ATCC 29906 assessed as growth inhibition at 1 to 600 ug/mL after 18 hrs by broth microdilution method; type: functional
Escherichia coli [2] = assay: Antibacterial activity against Escherichia coli NCTC 8192 assessed as growth inhibition at 1 to 600 ug/mL after 18 hrs by broth microdilution method; type: functional, organism-based
Staphylococcus aureus [3] = assay: Antibacterial activity against Staphylococcus aureus ATCC 6538 assessed as growth inhibition at 1 to 600 ug/mL after 18 hrs by broth microdilution method; type: functional, organism-based
Method in brief: (§1)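 Frozen stocks (-80 °C, tryptic soy broth with 15% glycerol); S. aureus subcultured on blood agar and identified by catalase, coagulase and clumping factor. Inoculum at 0.5 McFarland. DMSO-dissolved compounds 1–600 µg/mL in Mueller–Hinton broth, 37 °C 18 h, OD600 read with and without compound. MIC = lowest concentration preventing growth; triplicates, per CLSI.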

Proteus vulgaris = assay: Antibacterial activity against Proteus vulgaris ATCC 49990 assessed as growth inhibition at 1 to 600 ug/mL after 18 hrs by broth microdilution method; type: functional, organism-based
Staphylococcus aureus [4] = assay: Antibacterial activity against Staphylococcus aureus ATCC 29213 assessed as growth inhibition at 1 to 600 ug/mL after 18 hrs by broth microdilution method; type: functional, organism-based; method in brief: as §1
[5] = system: Staphylococcus epidermidis; assay: Bactericidal activity against Staphylococcus epidermidis ATCC 12228 after 18 hrs by broth microdilution method; type: functional; conditions: ATCC 12228, 18 h
Method in brief: (§2)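 Broth microdilution, then contents of wells without visible growth plated onto Mueller–Hinton agar and incubated 35 °C for 18 h. Triplicates, per CLSI.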

Staphylococcus aureus [6] = assay: Bactericidal activity against Staphylococcus aureus ATCC 29213 after 18 hrs by broth microdilution method; type: functional; conditions: ATCC 29213, 18 h; method in brief: as §2
Staphylococcus aureus [7] = assay: Bactericidal activity against Staphylococcus aureus ATCC 6538 after 18 hrs by broth microdilution method; type: functional; conditions: ATCC 6538, 18 h; method in brief: as §2
Escherichia coli [8] = assay: Bactericidal activity against Escherichia coli NCTC 8192 after 18 hrs by broth microdilution method; type: functional; method in brief: as §2
[9] = system: Staphylococcus epidermidis; assay: Antibacterial activity against Staphylococcus epidermidis ATCC 12228 assessed as growth inhibition after 18 hrs by broth microdilution method; type: functional; conditions: ATCC 12228, 18 h
Method in brief: (§3)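 Frozen stocks (-80 °C, tryptic soy broth with 15% glycerol); S. aureus subcultured on blood agar and identified by catalase, coagulase and clumping factor. Inoculum at 0.5 McFarland. MIC = lowest concentration preventing growth; triplicates, per CLSI.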

Staphylococcus aureus [10] = assay: Antibacterial activity against Staphylococcus aureus ATCC 29213 assessed as growth inhibition after 18 hrs by broth microdilution method; type: functional; conditions: ATCC 29213, 18 h
Method in brief: (§4)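 Broth microdilution in Mueller–Hinton broth with 1–600 µg/mL compound added from DMSO stocks. Inoculum adjusted to 0.5 McFarland. Strains stored at -80 °C and subcultured on blood agar before use. Incubation 37 °C for 18 h with OD600 read. MIC taken as the lowest concentration preventing growth, run in triplicate following CLSI. Vancomycin and oxacillin served as controls.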

Staphylococcus aureus [11] = assay: Antibacterial activity against Staphylococcus aureus ATCC 6538 assessed as growth inhibition after 18 hrs by broth microdilution method; type: functional; conditions: ATCC 6538, 18 h; method in brief: as §4
Escherichia coli [12] = assay: Antibacterial activity against Escherichia coli NCTC 8192 assessed as growth inhibition after 18 hrs by broth microdilution method; type: functional; method in brief: as §3
Staphylococcus aureus [13] = assay: Bactericidal activity against Staphylococcus aureus isolate D20 derived from bone after 18 hrs by broth microdilution method; type: functional; conditions: isolate D20, 18 h; method in brief: as §2
Staphylococcus aureus [14] = assay: Bactericidal activity against Staphylococcus aureus isolate D17 derived from bone after 18 hrs by broth microdilution method; type: functional; conditions: isolate D17, 18 h; method in brief: as §2
Staphylococcus aureus [15] = assay: Bactericidal activity against Staphylococcus aureus isolate D15 derived from bone after 18 hrs by broth microdilution method; type: functional; conditions: isolate D15, 18 h; method in brief: as §2
Staphylococcus aureus [16] = assay: Bactericidal activity against Staphylococcus aureus isolate D14 derived from bone after 18 hrs by broth microdilution method; type: functional; conditions: isolate D14, 18 h; method in brief: as §2
Staphylococcus aureus [17] = assay: Bactericidal activity against Staphylococcus aureus isolate F12 derived from ulcer and furuncle after 18 hrs by broth microdilution method; type: functional; conditions: isolate F12, 18 h; method in brief: as §2
Staphylococcus aureus [18] = assay: Bactericidal activity against Staphylococcus aureus isolate F7 derived from ulcer and furuncle after 18 hrs by broth microdilution method; type: functional; conditions: isolate F7, 18 h; method in brief: as §2
Staphylococcus aureus [19] = assay: Bactericidal activity against Staphylococcus aureus isolate F1 derived from ulcer and furuncle after 18 hrs by broth microdilution method; type: functional; conditions: isolate F1, 18 h; method in brief: as §2
Staphylococcus aureus [20] = assay: Bactericidal activity against Staphylococcus aureus isolate D12 derived from ulcer and furuncle after 18 hrs by broth microdilution method; type: functional; conditions: isolate D12, 18 h; method in brief: as §2
Staphylococcus aureus [21] = assay: Bactericidal activity against Staphylococcus aureus isolate C19 derived from naso-pharynx after 18 hrs by broth microdilution method; type: functional; conditions: isolate C19, 18 h; method in brief: as §2
Staphylococcus aureus [22] = assay: Bactericidal activity against Staphylococcus aureus isolate C8 derived from naso-pharynx after 18 hrs by broth microdilution method; type: functional; conditions: isolate C8, 18 h; method in brief: as §2
Staphylococcus aureus [23] = assay: Bactericidal activity against Staphylococcus aureus isolate C7 derived from naso-pharynx after 18 hrs by broth microdilution method; type: functional; conditions: isolate C7, 18 h; method in brief: as §2
Staphylococcus aureus [24] = assay: Bactericidal activity against Staphylococcus aureus isolate C4 derived from naso-pharynx after 18 hrs by broth microdilution method; type: functional; conditions: isolate C4, 18 h; method in brief: as §2
Staphylococcus aureus [25] = assay: Antibacterial activity against Staphylococcus aureus isolate D20 derived from bone assessed as growth inhibition after 18 hrs by broth microdilution method; type: functional; conditions: isolate D20, 18 h; method in brief: as §3
Staphylococcus aureus [26] = assay: Antibacterial activity against Staphylococcus aureus isolate D17 derived from bone assessed as growth inhibition after 18 hrs by broth microdilution method; type: functional; conditions: isolate D17, 18 h; method in brief: as §3
Staphylococcus aureus [27] = assay: Antibacterial activity against Staphylococcus aureus isolate D15 derived from bone assessed as growth inhibition after 18 hrs by broth microdilution method; type: functional; conditions: isolate D15, 18 h; method in brief: as §3
Staphylococcus aureus [28] = assay: Antibacterial activity against Staphylococcus aureus isolate D14 derived from bone assessed as growth inhibition after 18 hrs by broth microdilution method; type: functional; conditions: isolate D14, 18 h; method in brief: as §3
Staphylococcus aureus [29] = assay: Antibacterial activity against Staphylococcus aureus isolate F12 derived from ulcer and furuncle assessed as growth inhibition after 18 hrs by broth microdilution method; type: functional; conditions: isolate F12, 18 h; method in brief: as §3
Staphylococcus aureus [30] = assay: Antibacterial activity against Staphylococcus aureus isolate F7 derived from ulcer and furuncle assessed as growth inhibition after 18 hrs by broth microdilution method; type: functional; conditions: isolate F7, 18 h; method in brief: as §3
Staphylococcus aureus [31] = assay: Antibacterial activity against Staphylococcus aureus isolate F1 derived from ulcer and furuncle assessed as growth inhibition after 18 hrs by broth microdilution method; type: functional; conditions: isolate F1, 18 h; method in brief: as §3
Staphylococcus aureus [32] = assay: Antibacterial activity against Staphylococcus aureus isolate D12 derived from ulcer and furuncle assessed as growth inhibition after 18 hrs by broth microdilution method; type: functional; conditions: isolate D12, 18 h; method in brief: as §3
Staphylococcus aureus [33] = assay: Antibacterial activity against Staphylococcus aureus isolate C19 derived from naso-pharynx assessed as growth inhibition after 18 hrs by broth microdilution method; type: functional; conditions: isolate C19, 18 h; method in brief: as §3
Staphylococcus aureus [34] = assay: Antibacterial activity against Staphylococcus aureus isolate C8 derived from naso-pharynx assessed as growth inhibition after 18 hrs by broth microdilution method; type: functional; conditions: isolate C8, 18 h; method in brief: as §3
Staphylococcus aureus [35] = assay: Antibacterial activity against Staphylococcus aureus isolate C7 derived from naso-pharynx assessed as growth inhibition after 18 hrs by broth microdilution method; type: functional; conditions: isolate C7, 18 h; method in brief: as §3
Staphylococcus aureus [36] = assay: Antibacterial activity against Staphylococcus aureus isolate C4 derived from naso-pharynx assessed as growth inhibition after 18 hrs by broth microdilution method; type: functional; conditions: isolate C4, 18 h; method in brief: as §3

## C/C(=N\NC(=O)c1c(C)n(Cc2ccccc2)c[n+]1[O-])c1ccccc1
Candida albicans
  Activity: inactive
Pseudomonas aeruginosa
  Activity: inactive
[1]
  Activity: inactive
Enterococcus faecalis
  Activity: inactive
Proteus mirabilis
  Activity: inactive
Escherichia coli [2]
  Activity: inactive
Staphylococcus aureus [3]
  Activity: inactive
Proteus vulgaris
  Activity: inactive
Staphylococcus aureus [4]
  Activity: inactive

## O=C(N[C@H](CO)[C@H](O)c1ccc([N+](=O)[O-])cc1)C(Cl)Cl [CHLORAMPHENICOL]
[5]
  MBC: 2 mg/L (≈ 6.19 µM)
Staphylococcus aureus [6]
  MBC: 4 mg/L (≈ 12.4 µM)
Staphylococcus aureus [7]
  MBC: 4 mg/L (≈ 12.4 µM)
Escherichia coli [8]; NCTC 8192, 18 h
  MBC: 0.5 mg/L (≈ 1.55 µM)
[9]
  MIC: 0.5 mg/L (≈ 1.55 µM)
Staphylococcus aureus [10]
  MIC: 1 mg/L (≈ 3.09 µM)
Staphylococcus aureus [11]
  MIC: 1 mg/L (≈ 3.09 µM)
Escherichia coli [12]; NCTC 8192, 18 h
  MIC: 0.25 mg/L (≈ 0.774 µM)

## Cc1c(C(=O)NN=C2CCCCC2)[n+]([O-])cn1Cc1ccccc1
Candida albicans
  Activity: inactive
Pseudomonas aeruginosa
  Activity: inactive
[1]
  Activity: inactive
Enterococcus faecalis
  Activity: inactive
Proteus mirabilis
  Activity: inactive
Escherichia coli [2]
  Activity: inactive
Staphylococcus aureus [3]
  Activity: inactive
Proteus vulgaris
  Activity: inactive
Staphylococcus aureus [4]
  Activity: inactive

## Cc1onc(-c2ccccc2)c1C(=O)N[C@@H]1C(=O)N2[C@@H]1SC(C)(C)[C@@H]2C(=O)O [OXACILLIN]
Staphylococcus aureus [13]
  MBC: 0.4 mg/L (≈ 0.996 µM)
Staphylococcus aureus [14]
  MBC: 150 mg/L (≈ 374 µM)
Staphylococcus aureus [15]
  MBC: 150 mg/L (≈ 374 µM)
Staphylococcus aureus [16]
  MBC: 0.2 mg/L (≈ 0.498 µM)
Staphylococcus aureus [17]
  MBC: 0.4 mg/L (≈ 0.996 µM)
Staphylococcus aureus [18]
  MBC: 0.2 mg/L (≈ 0.498 µM)
Staphylococcus aureus [19]
  MBC: 0.8 mg/L (≈ 1.99 µM)
Staphylococcus aureus [20]
  MBC: 0.4 mg/L (≈ 0.996 µM)
Staphylococcus aureus [21]
  MBC: 0.2 mg/L (≈ 0.498 µM)
Staphylococcus aureus [22]
  MBC: 1.5 mg/L (≈ 3.74 µM)
Staphylococcus aureus [23]
  MBC: 0.4 mg/L (≈ 0.996 µM)
Staphylococcus aureus [24]
  MBC: 0.4 mg/L (≈ 0.996 µM)
Staphylococcus aureus [25]
  MIC: 0.4 mg/L (≈ 0.996 µM)
Staphylococcus aureus [26]
  MIC: 75 mg/L (≈ 187 µM)
Staphylococcus aureus [27]
  MIC: 75 mg/L (≈ 187 µM)
Staphylococcus aureus [28]
  MIC: 0.2 mg/L (≈ 0.498 µM)
Staphylococcus aureus [29]
  MIC: 0.2 mg/L (≈ 0.498 µM)
Staphylococcus aureus [30]
  MIC: 0.2 mg/L (≈ 0.498 µM)
Staphylococcus aureus [31]
  MIC: 0.8 mg/L (≈ 1.99 µM)
Staphylococcus aureus [32]
  MIC: 0.2 mg/L (≈ 0.498 µM)
Staphylococcus aureus [33]
  MIC: 0.2 mg/L (≈ 0.498 µM)
Staphylococcus aureus [34]
  MIC: 1.5 mg/L (≈ 3.74 µM)
Staphylococcus aureus [35]
  MIC: 0.2 mg/L (≈ 0.498 µM)
Staphylococcus aureus [36]
  MIC: 0.4 mg/L (≈ 0.996 µM)
[5]
  MBC: 0.2 mg/L (≈ 0.498 µM)
Staphylococcus aureus [6]
  MBC: 0.2 mg/L (≈ 0.498 µM)
Staphylococcus aureus [7]
  MBC: 0.2 mg/L (≈ 0.498 µM)
Escherichia coli [8]
  MBC: inactive
[9]
  MIC: 0.2 mg/L (≈ 0.498 µM)
Staphylococcus aureus [10]
  MIC: 0.2 mg/L (≈ 0.498 µM)
Staphylococcus aureus [11]
  MIC: 0.2 mg/L (≈ 0.498 µM)
Escherichia coli [12]
  MIC: inactive

## Cc1c(C(=O)N/N=C/c2ccc([N+](=O)[O-])cc2)[n+]([O-])cn1Cc1ccccc1
Candida albicans
  Activity: inactive
Pseudomonas aeruginosa
  Activity: inactive
[1]
  Activity: inactive
Enterococcus faecalis
  Activity: inactive
Proteus mirabilis
  Activity: inactive
Escherichia coli [2]
  Activity: inactive
Staphylococcus aureus [3]
  Activity: inactive
Proteus vulgaris
  Activity: inactive
Staphylococcus aureus [4]
  Activity: inactive

## Cc1c(C(=O)N/N=C/c2ccco2)[n+]([O-])cn1Cc1ccccc1
Candida albicans
  Activity: inactive
Pseudomonas aeruginosa
  Activity: inactive
[1]
  Activity: inactive
Enterococcus faecalis
  Activity: inactive
Proteus mirabilis
  Activity: inactive
Escherichia coli [2]
  Activity: inactive
Staphylococcus aureus [3]
  Activity: inactive
Proteus vulgaris
  Activity: inactive
Staphylococcus aureus [4]
  Activity: inactive
